Source: PubChem BioAssay (Broad Institute)
DENV2 CPE rescue = inhibitors of DENV2 cytopathic effect, primary screen, cell-based, plate reader, single concentration; DENV2-infected cells, cytopathic effect rescue; 1.7% of 350,000 active; AID 651640, 2012; CPE inhibition, % at 9.99 µM; in the data active means CPE inhibition above about 20%, passing the limit was not always enough; inconclusive means no clear call, values can overlap the other calls; tested in BHK-21 cells;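 further: 0% = median of neutral control wells and 100% = median of positive control wells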
AF4-AF9 inh = inhibitors of AF4 peptide binding to AF9, primary screen, biochemical, AlphaScreen, biotin-AF4 peptide, FLAG-AF9, single point | Protein AF-9 (Homo sapiens), P42568 | 0.47% of 350,000 active | AID 651704, 2012 | inhibition, % at 10 µM;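 active means every replicate reaching a set inhibition limit, whatever the replicate mean, cut at about 25% in these data; inconclusive means mean inhibition reaches that limit but some replicates miss it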;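 further: 0% = plate neutral control median and 100% = total signal loss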
Target sequence (P42568 whole entry, looked up): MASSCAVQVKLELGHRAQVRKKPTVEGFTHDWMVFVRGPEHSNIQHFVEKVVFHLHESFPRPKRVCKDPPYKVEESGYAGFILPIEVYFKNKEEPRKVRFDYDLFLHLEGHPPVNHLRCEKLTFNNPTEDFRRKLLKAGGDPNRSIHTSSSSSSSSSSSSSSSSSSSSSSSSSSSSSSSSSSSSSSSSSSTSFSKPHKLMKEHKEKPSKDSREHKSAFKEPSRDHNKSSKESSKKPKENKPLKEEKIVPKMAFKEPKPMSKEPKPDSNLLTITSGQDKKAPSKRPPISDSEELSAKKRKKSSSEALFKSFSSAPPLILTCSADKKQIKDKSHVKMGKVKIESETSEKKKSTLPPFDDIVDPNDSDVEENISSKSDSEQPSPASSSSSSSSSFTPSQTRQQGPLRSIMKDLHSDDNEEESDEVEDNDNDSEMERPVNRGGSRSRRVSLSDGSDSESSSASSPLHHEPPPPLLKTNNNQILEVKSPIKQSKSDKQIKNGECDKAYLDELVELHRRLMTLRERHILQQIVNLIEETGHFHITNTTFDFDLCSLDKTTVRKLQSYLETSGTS
CaV13 ICDI inh = Primary screen for inhibitors of IQ motif and Ca2+-dependent inactivation inhibitor domain binding in CACNA1D, Förster resonance energy transfer in living cells, …. 0.098% of 340,000 active. HEK cells, CFP/YFP FRET ICDI-IQ, plate reader, 10 min; percent FRET-ratio fall versus neutral wells. inhibition, % at 12.3 µM. AID 743397;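 active means mean replicate inhibition of at least 30% and at least 1% of replicates passing that level; inconclusive means only one of the two criteria is met; inactive means neither criterion is met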;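 further: 0% = median of the neutral control wells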
S100A4 inh HTS = inhibitors of S100A4-myosin IIA peptide binding, primary screen, biochemical, fluorescence polarization, TAMRA-MyoIIA peptide | inhibition, % at 10.7 µM | 0.14% of 360,000 active | AID 652163, 2013;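 active means mean inhibition of at least 70% across replicates, with every replicate also reaching that level; inconclusive means mean inhibition reaches 70% but some replicates fall short; inactive means mean inhibition below 70%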
Target sequence (P26447 whole entry, looked up): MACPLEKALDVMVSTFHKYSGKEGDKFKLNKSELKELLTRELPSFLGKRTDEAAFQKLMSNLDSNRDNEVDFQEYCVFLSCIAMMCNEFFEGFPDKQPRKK
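Compound dosing: one dose per compound; test system: human S100A4 monomer with TAMRA-labelled myosin IIA peptide; probe or stimulus: TAMRA-labelled myosin IIA heavy-chain peptide probe, 5 nM; medium: HEPES buffer with Ca2+, pH 7.2; schedule: 5 min incubation before reading; benchmarks: neutral control DMSO, positive control TFP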
SIRT5 inh = SIRT5 desuccinylase inhibitors, primary screen, biochemical, fluorescence imaging, single point, set 5; NAD-dependent protein deacylase sirtuin-5, mitochondrial (Homo sapiens), Q9NXA8; Purified SirT5, succinyl-peptide AMC, trypsin-coupled fluorescence; inhibition, % at 15 µM; 1.1% of 330,000 active; in the data active means inhibition above about 15%; inconclusive means no clear call, values can overlap the other calls
An asterisk follows results filed as active; ? = inconclusive; · = no result given; + = active, no number; ! = not active in a repeat. A selection: hits, their analogues and other compounds. The true share with any hit is near 2.7%.

SMILES	DENV2 CPE rescue	AF4-AF9 inh	CaV13 ICDI inh	S100A4 inh HTS	SIRT5 inh
O=C(Cc1ccccc1)N[C@H]1C=C[C@@H](CC(=O)N2CCOCC2)O[C@H]1CO	52.8*	1.9	·	7.6	-6.4
Cc1cccc(NC(=O)C2(c3cccs3)CCOCC2)c1	·	·	-2.0	·	·
COc1ccc(CN(C)C[C@H]2OCCCC[C@H](C)Oc3ccc(NS(=O)(=O)c4ccc(Cl)cc4)cc3C(=O)N([C@@H](C)CO)C[C@@H]2C)cc1	29.6*	-2.3	·	1.1	6.0
CCOc1ccc2c(c1)C(=O)c1cc(OCC(=O)O)ccc1-2	1.4	-10.3	-4.1	3.2	0.0
C[C@H]1CCCCO[C@H](CN(C)S(=O)(=O)c2cn(C)cn2)[C@@H](C)CN([C@@H](C)CO)C(=O)c2cc(NC(=O)NC3CCCCC3)ccc2O1	2.2	-3.4	·	39.1	-1.0
CC(C)C#Cc1ccc2c(c1)O[C@@H](CN(C)C(=O)CC1CC1)[C@@H](C)CN([C@H](C)CO)S2(=O)=O	?	2.7	·	0.5	6.3
CC[n+]1c(/C=C(\C)OC)sc2ccccc21	-6.2	-4.8	-3.4	-4.9	0.2
C[C@H]1CN([C@@H](C)CO)C(=O)c2cccc(NS(=O)(=O)c3ccc(Cl)cc3)c2O[C@@H]1CN(C)Cc1ccc(C(=O)Nc2ccccc2N)cc1	21.5*	-1.9	·	2.1	5.4
COc1ccc(NC(=O)Nc2ccc3c(c2)CC(=O)N([C@H](C)CO)C[C@H](C)[C@@H](CN(C)Cc2ccc(Oc4ccccc4)cc2)O3)cc1	-1.4	3.0	·	3.6	22.7*
CCCOc1ccc(C(=O)NC(=S)N2CCN(c3cc4c(cc3F)c(=O)c(C(=O)O)cn4CC)CC2)cc1	52.5*	-1.6	-4.1	-1.4	5.2
Nc1ccn([C@@H]2O[C@H](C(=O)NCCc3ccc(F)cc3)[C@@H](O)[C@H]2O)c(=O)n1	87.3*	-1.8	-10.7	0.9	-2.1
CCCn1cc(S(=O)(=O)c2ccc(C)cc2)c(=O)c2cc(OC)ccc21	-0.8	0.5	-12.5	0.0	0.8
COc1ccccc1NC(=O)N1C[C@@H](O)COC[C@@H]2O[C@H](CC(=O)NCCc3ccccc3)CC[C@H]21	3.9	-12.8	·	5.0	6.7
C[C@@H]1CN([C@H](C)CO)C(=O)c2cccc(NC(=O)Nc3ccccc3)c2O[C@H]1CN(C)CC1CCCCC1	11.9	7.0	·	-9.1	1.7
C[C@@H]1CN([C@@H](C)CO)S(=O)(=O)c2ccc(/C=C/c3ccccc3)cc2O[C@@H]1CN(C)C(=O)NC1CCCC1	7.8	3.9	·	-12.5	20.2*
C[C@@H]1CCCCO[C@H](CN(C)S(=O)(=O)c2cccs2)[C@H](C)CN([C@@H](C)CO)C(=O)c2cc(NS(=O)(=O)c3ccc(Cl)cc3)ccc2O1	31.4*	-1.2	·	13.9	5.2
Cc1ccc([N+](=O)[O-])c(NC(=O)COC(=O)C2CC3CCCC(C2)C3=O)c1C (configuration not stated)	19.7	-2.5	-9.7	-3.9	-13.4
CC(NC(=O)c1ccncc1)C(c1cccs1)N1CCOCC1 (configuration not stated)	-9.5	4.2	-7.6	8.8	19.9*
O=C(C[C@@H]1C[C@H]2c3cc(NC(=O)Nc4ccc(F)cc4)ccc3O[C@H]2[C@@H](CO)O1)NC1CCCC1	0.1	0.1	·	7.5	-0.6
Cc1ccc(S(=O)(=O)N(C)C[C@@H]2OCc3ccccc3-c3c(n(C)c4ccccc34)C(=O)N([C@H](C)CO)C[C@@H]2C)cc1	-4.7	4.2	-5.3	-0.5	18.4*!
CCC(=O)N[C@@H]1CC[C@H](CCNC(=O)Nc2ccc(C(F)(F)F)cc2)O[C@H]1CO	4.0	4.7	·	92.3*	4.2
COc1ccc(CC(=O)Nc2ccc(S(=O)(=O)N3CCN(C)CC3)cc2)cc1	-3.8	2.0	-6.8	-10.7	18.4*
C/C=C/c1ccc2c(c1)O[C@@H](CN(C)Cc1ccc(F)cc1)[C@H](C)CN([C@H](C)CO)S2(=O)=O	?	12.3	·	-0.9	16.3*
C/C=C/c1ccc2c(c1)O[C@@H](CN(C)Cc1ccccc1F)[C@H](C)CN([C@H](C)CO)S2(=O)=O	14.4	10.7	·	4.8	?
C=CCOC(=O)[C@@H]1[C@H]2C(=O)O[C@H](c3ccccc3)[C@H](c3ccccc3)N2[C@H](c2ccc(OCCOC(=O)[C@@H]3C[C@@H]4C(=O)N[C@@H](Cc5ccccc5)C(=O)N4[C@@H]3c3ccc(O)cc3)cc2)[C@@]12C(=O)Nc1ccc(I)cc12	-5.2	-2.0	·	-8.4	19.4*
SMILES	DENV2 CPE rescue	AF4-AF9 inh	CaV13 ICDI inh	S100A4 inh HTS	SIRT5 inh
C=CCC[C@H](Cc1ccc(F)cc1)C(=O)OC[C@@H](Cc1c[nH]c2ccccc12)NC(=O)[C@@H](CC=C)CC(=O)N(CCO)Cc1ccccc1	20.9*	1.1	-5.2	-4.2	·
C[C@H](CO)N1C[C@H](C)[C@H](CN(C)Cc2ccccc2)OCCCC[C@H](C)Oc2ccc(NS(=O)(=O)c3ccc(F)cc3)cc2C1=O	-10.1	37.3*	·	8.3	3.5
O=C1[C@H]2[C@@H](c3ccccc3)N[C@]3(CCCN(Cc4ccc(Cl)cc4)C3=O)[C@H]2C(=O)N1Cc1ccccc1	44.2*	3.8	-3.5	1.4	11.3
C/C=C/c1ccc([C@H]2[C@H]3CN(S(=O)(=O)c4cccc(F)c4)CC(=O)N3[C@H]2CO)cc1	30.2*	1.9	·	19.5	1.9
C[C@@H]1CCCCO[C@@H](CN(C)Cc2ccc(C(F)(F)F)cc2)[C@H](C)CN([C@@H](C)CO)C(=O)c2cc(NS(=O)(=O)c3cccs3)ccc2O1	?	2.4	·	-5.5	19.0*
Cc1ccc(S(=O)(=O)N[C@@H]2C=C[C@H](CC(=O)NCc3ccncn3)O[C@H]2CO)cc1	4.6	0.3	·	5.2	-1.5
O=C(CSc1ncccc1C(=O)O)c1ccccc1F	5.7	-1.4	-5.9	1.2	-0.6
COc1cccc(NC(=O)N[C@H]2C=C[C@H](CC(=O)NCc3ccccn3)O[C@H]2CO)c1	29.1*	-3.7	·	-2.5	-2.9
COc1ccccc1NC(=O)N1C[C@@H]2[C@H](c3ccccc31)[C@H](CO)N2C(C)=O	-10.3	-1.0	·	-1.4	0.8
O=C(NCCS(=O)(=O)NC1CCCC1)c1ccccc1	0.1	-1.6	-6.1	-1.7	16.7*
C[C@@H]1CN([C@H](C)CO)C(=O)Cc2cc(NC(=O)Cc3ccccc3)ccc2O[C@@H]1CN(C)Cc1ccc(Cl)c(Cl)c1	88.3*	2.8	·	2.8	-2.2
CC1(CC(=O)N/N=C/c2ccc(-c3ccc(C(=O)O)cc3)o2)OCCO1	-1.9	-29.1	-7.2	-1.3	7.5
Oc1cc2c(cc1O)[C@H]1c3ccc(O)c(O)c3OC[C@@]1(O)C2	?	?	-2.0	-5.1	-3.2
O=C(c1cc2c(c(-c3cccc(Br)c3)n1)[C@H](CCO)NC2)N1CCCCC1	34.5*	-3.0	·	-21.1	1.9
O=C(C1CC1)N1[C@@H]2CN(S(=O)(=O)c3ccc(F)cc3)c3ccccc3[C@@H]2[C@@H]1CO	11.1	-2.4	·	12.9	3.5
Cc1ccc(S(=O)(=O)N(C)C[C@H]2Oc3ncc(C#CCC(C)C)cc3C(=O)N([C@@H](C)CO)C[C@H]2C)cc1	3.4	0.0	·	0.7	11.6
O=c1cc(CN2CCN(c3ccc(O)cc3)CC2)nc2scc(-c3ccccc3)n12	-7.1	2.5	-6.4	-0.3	1.7
